Ecoli rRNA inh – inhibitors of bacterial rRNA selective over humanized ribosomes. E. coli WT GFP vs humanized-ribosome RFP mutants, fluorescence, 24 h; hits give low values; DMSO median 0, no signal -100. GFP signal change (wild-type ribosome), % (test concentration not listed). hit rate 1.6% among 350,000. AID 720706;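 active means significant combined selectivity score with lowered wild-type GFP, culture density cut under 30%, mutant RFP and density less affected; inactive means any of these conditions unmet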
E-sel inducer – E-selectin induction on HUVECs; P16581; hit rate 0.37% among 260,000; HUVEC E-selectin immunofluorescence imaging; normalized: neutral wells 0, TNF-alpha wells 100; activation, % at 7.58 µM;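 active means mean E-selectin-positive cell signal at least 10% of the positive control, reached in at least 60% of replicates, without over 20% cell loss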
Target sequence (P16581 whole entry, looked up): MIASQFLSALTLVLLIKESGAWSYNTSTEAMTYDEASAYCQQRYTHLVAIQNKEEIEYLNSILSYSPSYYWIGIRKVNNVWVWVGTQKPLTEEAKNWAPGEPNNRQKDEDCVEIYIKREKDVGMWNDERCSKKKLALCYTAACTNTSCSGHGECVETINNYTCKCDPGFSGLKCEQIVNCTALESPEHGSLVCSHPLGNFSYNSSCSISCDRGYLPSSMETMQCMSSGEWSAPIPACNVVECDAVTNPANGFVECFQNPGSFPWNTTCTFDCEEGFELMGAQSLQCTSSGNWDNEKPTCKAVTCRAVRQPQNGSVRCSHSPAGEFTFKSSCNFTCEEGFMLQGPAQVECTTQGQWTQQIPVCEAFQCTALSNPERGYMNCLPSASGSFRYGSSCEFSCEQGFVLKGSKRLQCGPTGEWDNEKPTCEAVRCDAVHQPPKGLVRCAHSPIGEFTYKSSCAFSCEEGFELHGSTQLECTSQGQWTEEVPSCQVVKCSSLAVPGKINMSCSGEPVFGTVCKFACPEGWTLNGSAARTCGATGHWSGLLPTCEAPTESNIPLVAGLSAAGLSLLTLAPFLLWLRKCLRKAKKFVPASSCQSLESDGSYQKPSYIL
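material = human umbilical vein endothelial cells (HUVEC), E-selectin induction | quantity = 3,000 cells/well | medium = EGM-2 growth medium on 0.1% gelatin-coated wells | technique = immunofluorescence imaging | read-out basis = % PE-positive cells | control set = TNF-alpha positive control, DMSO neutral control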
DENV2 CPE – protects cells from dengue virus 2 cytopathic effect. CPE inhibition, % at 9.99 µM. hit rate 1.7% among 350,000. AID 651640. DENV2-infected cells, cytopathic effect rescue, plate reader; in the data active means CPE inhibition above about 20%, passing the limit was not always enough; tested in BHK-21 cells;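 further: 0% = median of neutral control wells and 100% = median of positive control wells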
miR-122 sensor – inhibitors of miR-122 in Huh7 cells; Huh7 miR-122 Renilla luciferase sensor, 48 h; neutral wells = 0, positive control = 100; activation (reporter increase), % at 12.5 µM; hit rate 0.3% among 340,000;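 active means mean replicate activation score at least 90 and every replicate individually at or above 90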;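 further: higher luciferase means less miR-122 activity so hits act as miR-122 inhibitors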
Cneo AK release – Cryptococcus neoformans lysis via adenylate kinase release; AID 651654; lysis activity, % at 15 µM; hit rate 0.2% among 360,000; C. neoformans lysis, adenylate kinase release luminescence, 4 h; normalised: neutral wells 0, clomiphene wells 100;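 active means mean lysis activity across replicates of at least 80%, whatever share of replicates individually reach that level; inactive means mean lysis activity below 80%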
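Assay system: log-phase C. neoformans yeast / Quantity: yeast cell density of 5 × 10^6 cells/mL / Medium: fresh YPD growth medium / Compound: single dose / Timing: static 4 h at 37 °C with compound, 1 h detection / Measured by: adenylate kinase release luminescence / Read-out: lysis from increased AK signal / Benchmarks: Clomiphene as positive lysis control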
Starred values were filed as active, the others as inactive; ! = not active in a repeat; [ ] = another dose, or the depositor's remark. Compounds with a hit are over-represented: about 3.1% of the library has one in this group of screens.

`CC(C)(C)c1ccc(NC(=O)N2CCCN(c3ccc([N+](=O)[O-])cn3)CC2)cc1` gave Ecoli rRNA inh -34, E-sel inducer 76*, DENV2 CPE 0, miR-122 sensor 15 and Cneo AK release 2.
Screening N/C(Cc1ccc(Cl)cc1Cl)=N\OC(=O)Cc1ccccc1 returned Ecoli rRNA inh -3, E-sel inducer 0, DENV2 CPE 2, miR-122 sensor -8 and Cneo AK release 1.
`O=C(N[C@@H]1c2ccccc2CC[C@@H]1OCc1ccccc1)c1ccc(C(F)(F)F)cc1` gave Ecoli rRNA inh 15, E-sel inducer 1, DENV2 CPE 69*, miR-122 sensor -3 and Cneo AK release -2.
For COc1ccccc1C#Cc1ccc2c(c1)[C@H]1[C@H](CCN1C(=O)c1ccccc1)[C@H](CO)N2 the results were Ecoli rRNA inh -6, E-sel inducer -1, DENV2 CPE 4, miR-122 sensor -1[16.7 µM] and Cneo AK release -3.
COc1cc2c(cc1OC)C(c1ccc3c(c1)Cc1ccccc1-3)OC(=O)C2 (stereo not drawn) was read as Ecoli rRNA inh -23*, E-sel inducer 2, DENV2 CPE 10, miR-122 sensor 0 and Cneo AK release -1.
For O=C(COC(=O)CN1C(=O)C2CCCCC2C1=O)Nc1cc(S(=O)(=O)N2CCOCC2)ccc1Cl (stereo not drawn) the results were Ecoli rRNA inh 3, E-sel inducer -1 and DENV2 CPE 88*.
For CCCC(=O)Nc1ccc(Cl)c(NC(=S)NC(=O)c2ccco2)c1 the results were Ecoli rRNA inh -16* and DENV2 CPE 2.
`COc1ccc2c3c([nH]c2c1)[C@@H](CO)N(S(C)(=O)=O)CC31CCN(C(=O)CN(C)C)CC1` gave Ecoli rRNA inh 3, E-sel inducer 0 and DENV2 CPE -4.
`Cc1noc(C)c1NC(=O)Nc1ccc2c(c1)C(=O)N(C)[C@H]1CC[C@H](CC(=O)N[C@H]3CCN(Cc4ccccc4)C3)O[C@H]1CO2` gave Ecoli rRNA inh 1, E-sel inducer 0, DENV2 CPE 0, miR-122 sensor 0[16.7 µM] and Cneo AK release 86*.
Screening O=c1oc(-c2ccccc2)cc2ccccc12 returned DENV2 CPE -9, miR-122 sensor 1 and Cneo AK release -1.
Screening CC(=O)N1[C@@H]2c3ccc(C4=CCCC4)c(=O)n3C[C@H]1[C@H](CO)[C@H]2C(=O)NC1CCCC1 returned Ecoli rRNA inh 3, E-sel inducer 0 and DENV2 CPE -7.
Cc1ccccc1-c1ccc(C2[C@@H]3CN(C(=O)c4cnccn4)C[C@H]2N3)cc1 (stereo partly drawn) was read as Ecoli rRNA inh -4, E-sel inducer 0 and DENV2 CPE 29*!.
O=C(Cc1ccc(Br)cc1)Nc1cccc(S(=O)(=O)N2CCOCC2)c1 was read as Ecoli rRNA inh -30*, DENV2 CPE -2, miR-122 sensor 26 and Cneo AK release -4.
`C[C@H]1CN([C@@H](C)CO)C(=O)c2cc(NS(=O)(=O)c3ccc(Cl)cc3)ccc2O[C@H]1CN(C)S(=O)(=O)c1cccs1` gave Ecoli rRNA inh 3, E-sel inducer 0, DENV2 CPE 22*, miR-122 sensor -5[16.7 µM] and Cneo AK release -1.
For CS(=O)(=O)N1CCN(c2ccccc2NC(=O)Cc2ccccc2)CC1 the results were miR-122 sensor -1 and Cneo AK release 0.
For C[C@@H]1CN([C@H](C)CO)C(=O)c2cccc(NS(=O)(=O)c3ccc(F)cc3)c2O[C@H]1CN(C)S(=O)(=O)c1ccccc1 the results were Ecoli rRNA inh -2, E-sel inducer 0, DENV2 CPE 3, miR-122 sensor 4[16.7 µM] and Cneo AK release -1.
`C[C@@H]1CCCCO[C@@H](CN(C)CC2CCCCC2)[C@H](C)CN([C@@H](C)CO)C(=O)c2cc(NC(=O)NC3CCCCC3)ccc2O1` gave Ecoli rRNA inh 2, E-sel inducer 0, DENV2 CPE 5, miR-122 sensor -3[16.7 µM] and Cneo AK release 63.
Screening C[C@H]1CN([C@@H](C)CO)C(=O)Cc2cc(NC(=O)CCCCCC(=O)Nc3ccccc3N)ccc2O[C@@H]1CN(C)Cc1ccc2c(c1)OCO2 returned Ecoli rRNA inh -6, E-sel inducer -6, DENV2 CPE -7, miR-122 sensor -10[16.7 µM] and Cneo AK release 1.
`Cc1cc(NC(=O)CSc2nc3c(sc4ccccc43)c(=O)n2CCCN2CCOCC2)n[nH]1` gave Ecoli rRNA inh 4 and miR-122 sensor 178*.
Screening O=S(=O)(c1cccc(F)c1)N1CC[C@H]2[C@H](CO)Nc3ccc(C#Cc4ccccc4F)cc3[C@H]21 returned Ecoli rRNA inh -6, E-sel inducer 1, DENV2 CPE -9, miR-122 sensor -4[16.7 µM] and Cneo AK release 11.
Screening COc1ccc(S(=O)(=O)Nc2ccc3c(c2)C(=O)N(C)C[C@H](OC)[C@@H](C)CN[C@@H](C)CO3)cc1 returned Ecoli rRNA inh 2, E-sel inducer 0, DENV2 CPE 7 and Cneo AK release -5.
`Cc1noc(C)c1NC(=O)N(C)C[C@H]1OCCCC[C@H](C)Oc2ccc(NC(=O)NC3CCCCC3)cc2C(=O)N([C@H](C)CO)C[C@@H]1C` gave Ecoli rRNA inh 3, DENV2 CPE 18, miR-122 sensor 2[16.7 µM] and Cneo AK release 1.
For COc1cccc(/C=N/NC(=O)c2c(-c3ccccc3)noc2C)c1OC the results were Ecoli rRNA inh -20*, DENV2 CPE -2 and Cneo AK release 1.
For CC(C)NC(=O)N1CC2(C1)[C@@H](c1ccccc1)[C@@H](CO)N2C(=O)C1CCC1 the results were Ecoli rRNA inh 0.
`CC(C)C#Cc1ccc2c(c1)O[C@H](CN(C)C(=O)C1CCC1)[C@@H](C)CN([C@H](C)CO)S2(=O)=O` gave Ecoli rRNA inh -3, E-sel inducer 0 and miR-122 sensor 75[16.7 µM].
For Cc1ccc(C(=O)Nc2sc3c(c2C(=O)O)CCCCC3)o1 the results were miR-122 sensor 63 and Cneo AK release -19.
COc1cccc(C=C2Cc3ccccc3C2=O)c1 was read as Ecoli rRNA inh -17*, E-sel inducer 0 and DENV2 CPE -4.
`O=C(COC(=O)COc1ccc(Cl)cc1Br)NCCC1=CCCCC1` gave Ecoli rRNA inh 2, E-sel inducer 29*, DENV2 CPE -2 and Cneo AK release 0.
Screening COc1ccc(OC)c(S(=O)(=O)Nc2cc(OC)c(Cl)cc2OC)c1 returned miR-122 sensor 67 and Cneo AK release 2.
Screening C[C@@H]1CN([C@@H](C)CO)S(=O)(=O)c2ccc(C#C[C@@H](C)O)cc2O[C@@H]1CN(C)CC1CCOCC1 returned Ecoli rRNA inh 5, E-sel inducer -5, DENV2 CPE -2, miR-122 sensor 3[16.7 µM] and Cneo AK release 1.
`CSc1ccc(S(=O)(=O)NC2CC3CCC2C3)cc1` (stereo not drawn) gave Ecoli rRNA inh -22, DENV2 CPE 37*, miR-122 sensor 104* and Cneo AK release 0.
